Assay outcomes from PubChem.
The list is not random: actives were taken first. Their share in the collection is about 4.3%.
Dyrk1A ADPGlo: inhibitors of rat Dyrk1A kinase | 310,000 tested, 0.43% active | inhibition, % at 12.5 µM | AID 504441 | ADP-Glo luminescence, NFATc1 peptide; in the data active = inhibition above about 50%;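 also: plate controls were vehicle with enzyme for no effect and no enzyme for full effect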
CAL PDZ FP-1: inhibitors of human CAL PDZ peptide binding; 300,000 tested, 0.92% active; inhibition, % at 24.9 µM; Q9HD26; purified CAL PDZ, TMR-peptide fluorescence polarization, 1 h;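 active = mean inhibition of at least 30% with at least half of replicates also reaching 30%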;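 also: 0% = DMSO neutral control and 100% = excess unlabeled competitor peptide PRC23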
CAL PDZ FP-2: inhibitors of human CAL PDZ peptide binding | Q9HD26 | purified CAL PDZ, TMR-peptide fluorescence polarization, 1 h | inhibition, % at 20 µM | 330,000 tested, 0.02% active;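 active = highest replicate inhibition of at least 40%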;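 also: plate controls were DMSO neutral control wells for no effect and unlabeled competitor peptide control wells for full effect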
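Control set: unlabelled peptide and DMSO controls / Material: purified CerCALP PDZ construct / Timing: 1 h incubation at room temperature before polarization reading / Doses: 20 µM, one dose / Detection: fluorescence polarization (mP)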
ALR inh: human ALR oxidase inhibition via reduced H2O2; purified ALR, DTT oxidation, H2O2 HRP-luminol luminescence; 290,000 tested, 3.8% active; P55789; AID 485317; inhibition, % (no concentration beside the values);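 active = mean replicate inhibition above about 79%, with every replicate also reaching it, limit read from the data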
Target sequence (P55789 whole entry, looked up): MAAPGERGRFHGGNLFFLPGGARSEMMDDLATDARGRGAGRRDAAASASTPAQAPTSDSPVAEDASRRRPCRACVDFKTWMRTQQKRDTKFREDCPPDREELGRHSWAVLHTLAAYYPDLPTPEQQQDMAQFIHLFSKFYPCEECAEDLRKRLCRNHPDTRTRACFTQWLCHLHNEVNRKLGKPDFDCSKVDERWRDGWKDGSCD
Rtt109 Vps75: inhibitors of Candida albicans Rtt109/Vps75 histone acetyltransferase; purified Rtt109/Vps75, ThioGlo CoA-SH fluorescence, 4 h; inhibition, % at 34.9 µM; 330,000 tested, 0.16% active; AID 540336;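 active = inhibition of at least 50% in every replicate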
Target sequence (Q5AAJ8 whole entry, looked up): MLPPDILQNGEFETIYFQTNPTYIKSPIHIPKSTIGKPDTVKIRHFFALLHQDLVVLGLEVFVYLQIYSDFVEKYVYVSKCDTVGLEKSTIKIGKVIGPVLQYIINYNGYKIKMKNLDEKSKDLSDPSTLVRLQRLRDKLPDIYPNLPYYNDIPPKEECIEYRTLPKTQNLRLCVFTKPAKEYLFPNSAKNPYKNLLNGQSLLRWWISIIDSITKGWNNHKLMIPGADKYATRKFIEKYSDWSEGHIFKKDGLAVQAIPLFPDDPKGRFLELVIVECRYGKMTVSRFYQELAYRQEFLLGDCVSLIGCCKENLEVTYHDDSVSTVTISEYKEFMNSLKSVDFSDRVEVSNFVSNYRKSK
* hit, by the source's call; ? = inconclusive; / = not tested or not shown.

SMILES	Dyrk1A ADPGlo	CAL PDZ FP-1	CAL PDZ FP-2	ALR inh	Rtt109 Vps75
Cc1ccc(N=C2C(=S)N(c3ccc(C)cc3)C(=N)N2/N=C/c2ccc(Cl)cc2)cc1	-0.9	-1.3	-2.5	95.8*	10.9
O=C(CNC(=O)c1ccco1)NCC(=O)OCC(=O)c1ccc(Cl)c([N+](=O)[O-])c1	-3.2	-5.2	-0.7	98.4*	-4.2
CCN(CC)CC(=O)N1c2ccccc2Sc2ccccc21	-1.8	0.8	0.5	12.5	2.1
CCCc1[nH]nc2c1C(c1ccccc1OC)C(C#N)=C(N)O2 (stereo not drawn)	3.0	-0.9	-1.4	42.4	15.9
COc1ccc(S(=O)(=O)N2CCC(C(=O)Nc3ccccc3N3CCCC3)CC2)cc1OC	-8.5	-2.8	-2.4	96.9*	-6.5
CCN(CCNC(=O)C1CCN(c2nnc(-n3cccc3)s2)CC1)c1ccccc1	2.8	/	-1.6	73.4	-1.6
Clc1ccc(-c2nc(C3CCCCC3)no2)cc1	2.1	5.8	0.4	2.5	-8.0
Cc1cc(N2CCOCC2)nc2ccc(NC(=S)NCc3ccc4c(c3)OCO4)cc12	-58.2	0.4	-1.3	98.8*	7.6
CNCC(O)CN(c1ccccc1)c1ccccc1 (stereo not drawn)	0.3	2.5	-7.4	98.6*	1.2
CC1CCCN(c2nc3ccccc3nc2C(C#N)S(=O)(=O)c2cccs2)C1 (stereo not drawn)	10.6	-0.9	/	96.8*	-0.8
Nn1c(SCC(=O)Nc2ccc3c(c2)OCCO3)nnc1-c1ccccn1	0.1	-3.1	0.4	-3.4	1.5
CCOc1ccc(C(=O)OCC(=O)N2CC(C)OC(C)C2)cc1OCC (stereo not drawn)	-8.8	-4.5	-1.2	-2.2	-10.4
CCC(C)C(NC(=O)C(C)NC(=O)CNC(=O)CNC(=O)OCc1ccccc1)C(=O)OC (stereo not drawn)	-2.3	47.4*	-1.0	-4.1	0.4
CCc1sc(C(=O)Nc2cccc(C(C)=O)c2)cc1C	-2.5	-0.6	-3.0	-0.8	51.8*
Cc1ccc2nc(C)c3c(c2c1)SCC3	2.5	/	-0.7	3.9	13.1
Cc1ccc2nc(N(CCCN(C)C)C(=O)c3ccc4c(c3)CCCC4)sc2c1	3.7	-3.5	-3.0	-12.8	63.2*
CCc1ccccc1N(CC(=O)Nc1cccnc1)S(=O)(=O)c1ccccc1	2.5	-6.0	-2.2	2.1	0.2
CCc1ccccc1Nc1nc(N)nc(CSCC(=O)c2cc(C)n(C)c2C)n1	-4.2	-1.8	0.8	97.7*	22.3
O=C1NC(=O)/C(=C\c2ccc(Sc3ccc(Cl)cc3)o2)N1	1.7	-4.0	-0.2	90.4*	-1.4
O=C(c1ccccn1)N1CC=C(c2ccccc2)CC1	4.5	194.1*	-0.7	/	-2.1
COc1cc(/C=C2/C(=N)N3C(=NC2=O)SN=C3S(C)(=O)=O)ccc1OS(=O)(=O)c1ccc(C)cc1	14.6	-4.8	-3.3	54.2	6.7
COc1ccc(Sc2ccc(-c3nc4cnccn4c3NC3CCCCC3)cc2OC)cc1	/	-1.6	0.8	2.1	-19.7
Cc1cccc(C)c1NC(=O)CSCC(=O)c1ccc(O)c(O)c1	-3.9	-4.9	-0.4	99.2*	6.6
COc1ccc2[nH]c(=O)c(CN(Cc3cccnc3)C(=S)NCC3CCCO3)cc2c1 (stereo not drawn)	1.2	-1.5	-1.5	23.5	1.7
COc1ccc(-c2nc(CSCC(=O)N3CCc4ccccc4C3)c(C)o2)cc1OC	3.8	-2.7	-1.0	98.5*	-2.8
SMILES	Dyrk1A ADPGlo	CAL PDZ FP-1	CAL PDZ FP-2	ALR inh	Rtt109 Vps75
COc1ccccc1C1CC(=O)Oc2ccc(C(C)(C)C)cc21 (stereo not drawn)	-2.1	8.5	-0.2	/	0.8
Cc1cc(C)c(-n2[nH]nnc2=S)c(C)c1	-13.1	/	-0.7	5.3	10.4
Cc1ccc2nc(NC(=O)CSc3nncc(=O)n3N)sc2c1	15.2	-3.6	-1.2	99.3*	12.4
O=C(COC(=O)c1cc(-c2ccco2)nc2ccccc12)NCc1ccccc1	-59.7	-4.0	/	25.6	-3.3
COc1ccc(CCNC(=O)CCC(=O)Nc2nnc(C(C)C)s2)cc1OC	-3.1	-7.7	-0.9	-8.9	-5.5
Cn1c(-c2ccccc2Br)n[nH]c1=S	-1.4	-3.6	-0.5	95.6*	-10.5
O=C(CSC1CC(=O)N(c2ccc(C(=O)O)cc2)C1=O)Nc1ccc(Cl)cc1 (stereo not drawn)	-1.1	-2.0	-1.1	98.2*	?
Cc1oc(-c2ccccc2F)nc1CSCC(=O)NC1CC1	-4.0	-2.5	-4.6	-28.6	-1.8
COc1ccc(N2CCN(CCNC(=O)CCC(=O)NNc3nc4ccccc4c4nc(C)nn34)CC2)cc1	-2.6	-7.9	0.1	95.8*	-7.6
CN(C)S(=O)(=O)c1ccc(-c2cn3ccccc3n2)cc1	3.4	-1.5	1.1	99.3*	-4.0
Cc1cccc(C)c1NC(=S)Nc1ccc(F)cc1	-0.4	3.4	-0.5	0.7	4.2
Cc1cc(Nc2ccc(N3CCC(C)CC3)cc2)n2ncnc2n1	-0.7	2.3	-0.6	90.2*	-3.0
CC(C)(C)N1CC23CCC(C[C@@H]2C1=O)O3 (stereo partly drawn)	6.2	0.1	1.0	-8.3	-4.1
NC(=O)CCC(NC(=O)c1ccc(Cl)cc1)C(=O)O (stereo not drawn)	-3.5	/	-0.7	5.2	2.9
COc1ccc(-c2nc(CCl)cs2)cc1OC	-2.8	/	-1.0	99.0*	1.3
O=c1[nH]cc([N+](=O)[O-])cc1Br	2.0	-9.7	-0.1	-2.0	-2.6
O=C(CSc1nnc(CNC(=O)c2c(F)cccc2F)o1)Nc1ccc2c(c1)OCCO2	3.5	-6.3	-0.9	98.3*	2.9
COc1cc(C=NNC(=O)c2ccc(NS(=O)(=O)c3cccs3)cc2)cc(Br)c1O	-1.5	-9.1	2.1	77.6*	7.2
Cc1ccc(C(=O)N2CC(=O)Nc3ccc(F)cc3C2c2ccc(F)cc2)cc1[N+](=O)[O-] (stereo not drawn)	-2.4	-5.5	-1.3	-1.3	36.6
CN(C(=O)CSc1nnc(COc2ccccc2F)n1N)C1CCS(=O)(=O)C1 (stereo not drawn)	-0.8	-1.6	-1.7	-23.7	0.6
Cc1cccc(Nc2sc(C(=O)c3cc4cc(Cl)ccc4o3)c(N)c2C#N)c1	/	8.3	-0.9	13.1	1.7
Cc1ccc(-c2nc(CSCC(=O)Nc3cc(C)on3)c(C)o2)cc1	-2.3	-5.8	-0.4	/	1.1
N#CC1=C(N)NC(SCC(=O)Nc2ccccc2)=C(C#N)C12CCCC2	5.4	/	-1.9	94.5*	2.5
Cc1ccc(-c2nc(CS(=O)CC(=O)NCc3ccc(Cl)cc3)c(C)o2)cc1 (stereo not drawn)	-2.9	-2.3	0.6	54.2	2.6
OC(COC1CCCCC1)CN1CCN(c2ccccc2)CC1 (stereo not drawn)	-0.4	-5.3	-2.3	91.6*	-1.8
Cc1cc(NC(=O)CSc2nc3cc(C)c(C)cc3cc2C)no1	1.1	-2.2	-1.1	-0.2	-2.1
CCN1C[C@@H]2[C@@H]3C(=O)N(Cc4ccccc4)C(=O)[C@@H]3[C@](Cc3ccccc3)(C1=O)N2C(=O)c1ccc(C(F)(F)F)cc1	-4.8	-5.3	-5.8	/	-0.5
Cc1cc(O)c(C(C)C)cc1C1(c2cc(C(C)C)c(O)cc2C)OC(=O)c2ccccc21	-3.6	/	-0.1	3.0	19.9
CCS(=O)(=O)C1=NSC2=NC(=O)/C(=C\c3ccc(OS(=O)(=O)c4ccccc4)c(OC)c3)C(=N)N21	11.9	/	-1.5	97.1*	-5.2
CC(C(=O)NC1C=CS(=O)(=O)C1)N1C(=O)/C(=C/c2ccc(Cl)cc2)SC1=S (stereo not drawn)	38.6	-3.0	-2.2	1.1	138.8*
